The source of these data is ChEMBL document CHEMBL4368928, “New hybrid trifluoromethylquinolines as antiplasmodium agents” (Bioorg Med Chem, 2019).

Data set [1] can be described thus: Cytotoxicity in African green monkey BGM cells assessed as reduction in cell viability incubated for 24 hrs by MTT assay. Format: cell-based. The settings on record: Chlorocebus aethiops. In short, it runs like this:
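BGM monkey kidney cells kept in RPMI 1640 with 10% heat-inactivated fetal serum at 37 °C, 5% CO2. Seeded at 5 × 10^3 cells/well and allowed to adhere 18 h. Exposed 24 h to 200–25 μg/mL from a 20 mg/mL DMSO stock. MTT added for 3 h, formazan dissolved in DMSO, OD read at 570/630 nm. Viability as % of untreated control; EC50 derived from this.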

The test system of data set [2] is Plasmodium falciparum. Description: Antimalarial activity against chloroquine-resistant and mefloquine-sensitive Plasmodium falciparum W2 ring stage form infected in human erythrocytes by spectrophotometric analysis. The data set is classed as functional, organism-based. A digest of the protocol: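 W2 clone grown in A+ human erythrocytes in RPMI 1640 with 1% Albumax II. Sorbitol-synchronized rings at 1.5% hematocrit and 0.05% parasitemia; compounds from 10 mg/mL DMSO stock, final 0.02% DMSO; triplicate per dose. Growth read by anti-HRPII ELISA (TMB, A450) versus drug-free cultures; IC50 from sigmoid dose-response fits.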

Data set [3] is described as follows: Selectivity index, ratio of EC50 for African green monkey BGM cells to IC50 for chloroquine-resistant mefloquine-sensitive Plasmodium falciparum W2 ring stage form infected in human erythrocytes. The data set is classed as toxicity, cell-based. The note with it: read-out: Selectivity Index. In short, it runs like this: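 SI = BGM EC50 / W2 IC50. BGM cells seeded at 5 × 10^3/well, adhered 18 h, exposed 24 h at 37 °C, 5% CO2 to 200–25 µg/mL (20 mg/mL DMSO stock). MTT added 3 h, formazan in DMSO, OD 570/630 nm; viability as % untreated. W2 IC50 from HRPII ELISA on synchronized rings.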

For data set [4], the system named is Plasmodium berghei. Description: Antimalarial activity against Plasmodium berghei NK65 infected in mouse assessed as parasite survival at 20 mg/kg, po administered daily for 3 consecutive days (reference value: 13+/- 3 days). The data set is classed as functional. In short, it runs like this: (§1)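 P. berghei NK65 (weekly blood passage); mice infected i.p. with 1 × 10^5 infected erythrocytes, grouped five per cage about 24 h later. Dosed orally once daily for three days in 3% DMSO/RPMI: test compounds at 50 mg/kg, CQ and MQ at 20 mg/kg, vehicle controls. Tail-blood Giemsa thin smears on days 5, 7 and 9; survival recorded in days.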

For data set [5], the system named is Plasmodium berghei. Nature of the data set: Antimalarial activity against Plasmodium berghei NK65 infected in mouse assessed as reduction in parasite growth at 20 mg/kg, po administered daily for 3 consecutive days and measured on day 5 post parasite inoculation relative to control. The data set is classed as functional. Details: scale not given: the % may be the effect or the level left. In short, it runs like this: (§2)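 Suppressive test: mice inoculated i.p. with 1 × 10^5 P. berghei NK65-infected erythrocytes, randomized about 24 h later to groups of five. Dosed orally once daily for three consecutive days, freshly diluted in 3% DMSO in RPMI; vehicle controls included. Parasitemia was read on days 5, 7 and 9 from Giemsa-stained, methanol-fixed tail-blood thin smears at 1000X. Inhibition is given relative to untreated mice, taken as 100% growth.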

The subject of data set [6] is Plasmodium berghei. Description: Antimalarial activity against Plasmodium berghei NK65 infected in mouse assessed as reduction in parasite growth at 20 mg/kg, po administered daily for 3 consecutive days and measured on day 9 post parasite inoculation relative to control. The data set is classed as functional. Details: scale not given: the % may be the effect or the level left. A digest of the protocol: as §2

The test system of data set [7] is Plasmodium berghei. Description: Antimalarial activity against Plasmodium berghei NK65 infected in mouse assessed as reduction in parasite growth at 20 mg/kg, po administered daily for 3 consecutive days and measured on day 7 post parasite inoculation relative to control. The data set is classed as functional. Also noted: scale not given: the % may be the effect or the level left. In short, it runs like this:
as §2

Data set [8] has as its system Plasmodium berghei. Description: Antimalarial activity against Plasmodium berghei NK65 infected in mouse assessed as reduction in parasite growth at 50 mg/kg, po administered daily for 3 consecutive days and measured on day 9 post parasite inoculation relative to control. The data set is classed as functional. Details: scale not given: the % may be the effect or the level left. In short, it runs like this: as §2

In data set [9] the test system is Plasmodium berghei. Nature of the data set: Antimalarial activity against Plasmodium berghei NK65 infected in mouse assessed as parasite survival at 50 mg/kg, po administered daily for 3 consecutive days (reference value: 13+/- 3 days). Format: functional. In short, it runs like this: as §1
Data set [10] deals with Plasmodium berghei. Nature of the data set: Antimalarial activity against Plasmodium berghei NK65 infected in mouse assessed as reduction in parasite growth at 50 mg/kg, po administered daily for 3 consecutive days and measured on day 5 post parasite inoculation relative to control. Format: functional. Details: scale not given: the % may be the effect or the level left. In short, it runs like this:
as §2

Data set [11] deals with Plasmodium berghei. Nature of the data set: Antimalarial activity against Plasmodium berghei NK65 infected in mouse assessed as reduction in parasite growth at 50 mg/kg, po administered daily for 3 consecutive days and measured on day 7 post parasite inoculation relative to control. Details: scale not given: the % may be the effect or the level left. Format: functional. In short, it runs like this: as §2

Molecules are shown by their SMILES.

Regarding `FC(F)(F)c1cc(NC2CCCCC2)c2cccc(C(F)(F)F)c2n1`, the EC50 (in general, the concentration at which the effect is half-maximal) in [1] amounted to 127 µM. Also, the IC50 (in general, the concentration that inhibits the measured activity by half) in [2] stood at 11 µM. Moreover, the selectivity ratio in data set [3] is 11.5.

As for `COc1ccc(Nc2cc(C(F)(F)F)nc3c(C(F)(F)F)cccc23)cc1OC`, the EC50 in [1] was determined as 130 µM. This compound returned an IC50 in data set [2] of 4.8 µM. For the same compound, in data set [3], the selectivity ratio was determined as 27.

Consider `Cc1nnc(Nc2cc(C(F)(F)F)nc3c(C(F)(F)F)cccc23)s1`, for which, in [1], the EC50 was found to be 1.5 µM. Moreover, 1.8 µM corresponded to half-maximal inhibition in [2] (IC50). For the same compound, in data set [3], the selectivity ratio came out at 0.8.

With `FC(F)(F)c1cc(N2CCNCC2)c2cccc(C(F)(F)F)c2n1`, in [1], the EC50 was determined as 17.2 µM. The IC50 in data set [2] came out at 31.5 µM. Further, the selectivity ratio in data set [3] came to 0.5.

As for `FC(F)(F)c1cc(Nc2ccccn2)c2cccc(C(F)(F)F)c2n1`, the EC50 in data set [1] was < 44.8 µM. For the same compound, in data set [2], the IC50 worked out at 19.6 µM. The selectivity ratio in [3] was < 2.29.

As to `CCN(CC)CCCC(C)Nc1ccnc2cc(Cl)ccc12` (stereo not given) [CHLOROQUINE], the Survival in data set [4] turned out to be 24 days. For the same compound, the results for the Activity in data set [5], in [6] and in [7] were 99%, 84% and 99%, respectively. Further, in data set [1], the EC50 was 907 µM.

Consider `FC(F)(F)c1cc(N2CCOCC2)c2cccc(C(F)(F)F)c2n1`, for which the EC50 in data set [1] came to 1680 µM. Further, in data set [2], the IC50 is > 143 µM. For the same compound, the selectivity ratio in data set [3] was < 11.7.

As to `O[C@@H](c1cc(C(F)(F)F)nc2c(C(F)(F)F)cccc12)[C@H]1CCCCN1` (relative stereo) [(S,R)-MEFLOQUINE], the Survival in data set [4] is >30 days. For the same compound, the Activity in [5] came out at 98%; in data set [6], 99%; in data set [7], 98%. For the same compound, the EC50 in [1] was found to be 15 µM. In addition, inhibition in [2] was half-maximal at 0.019 µM (IC50). The selectivity ratio in [3] was found to be 789.

In the case of `FC(F)(F)c1cc(Nc2ccc3ccccc3c2)c2cccc(C(F)(F)F)c2n1`, the EC50 in data set [1] came out at 12.3 µM. The compound also registered an IC50 in data set [2] of 9.6 µM. For the same compound, the selectivity ratio in [3] was found to be 1.2.

Consider `FC(F)(F)c1cc(Nc2nnc(C(F)(F)F)[nH]2)c2cccc(C(F)(F)F)c2n1`, for which, in data set [1], the EC50 amounted to 84.2 µM. Besides, the IC50 in [2] was determined as 11.5 µM. Further, the selectivity ratio in data set [3] turned out to be 7.3.

For `Fc1ccc(Nc2cc(C(F)(F)F)nc3c(C(F)(F)F)cccc23)cc1`, the EC50 in data set [1] was < 42.8 µM. This compound also yielded an IC50 in data set [2] of 16 µM. In addition, in data set [3], the selectivity ratio is < 2.67.

Take `FC(F)(F)c1cc(Nc2nnc[nH]2)c2cccc(C(F)(F)F)c2n1`: in data set [1], the EC50 is < 23.1 µM. Also, in data set [2], the IC50 was determined as 2.9 µM. The selectivity ratio in data set [3] is < 8.

Consider `FC(F)(F)c1cc(Nc2ccccc2C(F)(F)F)c2cccc(C(F)(F)F)c2n1`, for which the EC50 in data set [1] is < 18.9 µM. Half-maximal inhibition in data set [2] (IC50) required 33 µM. For the same compound, the selectivity ratio in [3] was < 0.57.

In the case of `FC(F)(F)c1cc(Nc2ccncc2)c2cccc(C(F)(F)F)c2n1`, the Activity in [8] is recorded as 11%; in data set [10] it was 25%; in data set [11], 42%. Besides, in [9], the Survival stood at 15 days. For the same compound, the EC50 in [1] was > 560 µM. In [2], this compound yielded an IC50 of 8.4 µM. For the same compound, the selectivity ratio in data set [3] was > 66.7.

As for `Oc1ccc(Nc2cc(C(F)(F)F)nc3c(C(F)(F)F)cccc23)cc1`, the EC50 in data set [1] came to 672 µM. In data set [2], this compound showed an IC50 of 24.1 µM. Also, the selectivity ratio in [3] is < 27.9.

Turning to `Cc1nnc(Nc2cc(C(F)(F)F)nc3c(C(F)(F)F)cccc23)[nH]1`, the figures for the Activity in data set [8], in [10] and in data set [11] were 23%, 66% and 30%, respectively. For the same compound, the Survival in data set [9] was determined as 19 days. The EC50 in [1] came out at 11 µM. Besides, the IC50 in data set [2] turned out to be 0.083 µM. For the same compound, in data set [3], the selectivity ratio is 132.

Turning to `FC(F)(F)c1cc(Nc2ccccc2)c2cccc(C(F)(F)F)c2n1`, the EC50 in [1] was < 22.5 µM. For the same compound, the IC50 in [2] was found to be 28 µM. In data set [3], the selectivity ratio was < 0.83.

Turning to `FC(F)(F)c1cc(Nc2ncccn2)c2cccc(C(F)(F)F)c2n1`, the values for the Activity in [8], in data set [10] and in data set [11] were 31%, 61% and 35%, respectively. Besides, the Survival in data set [9] was 13 days. In addition, the EC50 in data set [1] was > 559 µM. The compound also registered an IC50 in [2] of 8.4 µM. Moreover, the selectivity ratio in [3] was > 66.5.

As for `Clc1ccc2c(Nc3ccncc3)ccnc2c1`, the EC50 in [1] is 784 µM. The midpoint of inhibition in [2], the IC50, lay at 11.7 µM. For the same compound, in [3], the selectivity ratio was 67.
